Measurements reported in ChEMBL document CHEMBL4350958, “Rational Design of Short Peptide Variants by Using Kunitzin-RE, an Amphibian-Derived Bioactivity Peptide, for Acquired Potent Broad-Spectrum Antimicrobial and Improved Therapeutic Potential of Commensalism Coinfection of Pathogens” (J Med Chem, 2019).

Experiments:
[1] = Therapeutic index, ratio of MHC10 for hemolytic activity in human RBC to MIC95 against Staphylococcus epidermidis ATCC 12228; assay type: toxicity; conditions: human red blood cells (erythrocytes), read-out: TI
In short: (§1)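 Therapeutic index = MHC divided by MIC. MHC is the lowest concentration giving >10% lysis of human RBC (1 h, 37 °C, 1-128 µM, A576). MIC is 95% growth inhibition by broth microdilution: bacteria in MHB 24 h at 37 °C; Candida in MOPS-buffered RPMI 1640 at (0.5–1) × 10^3 CFU mL−1, 48 h at 28 °C.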

[2] = tested on: Candida albicans; experiment: Antifungal activity against Candida albicans cgmcc2.2086 measured after 48 hrs by broth microdilution method; assay type: functional
In short: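 Modified CLSI M27-A2 microdilution. Yeast colonies were diluted in MOPS-buffered RPMI 1640 to a final (0.5–1) × 10^3 CFU mL−1 and mixed with an equal volume of peptide serially diluted in 0.2% BSA. After 48 h at 28 °C, MIC was read at A492 as the lowest concentration inhibiting 95% of growth. At least three independent experiments, each with three technical replicates.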

[3] = tested on: Staphylococcus aureus; experiment: Antibacterial activity against Staphylococcus aureus ATCC 25923 measured after 24 hrs; assay type: functional
In short: (§2)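 Broth microdilution modified from NCCLS. Mid-log bacteria at (0.5–1) × 10^5 CFU mL−1 in MHB, mixed with peptides serially diluted in 0.2% BSA. Incubated 24 h at 37 °C, read at A492. MIC taken as lowest concentration giving 95% growth inhibition. At least three independent experiments, each with three technical replicates.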

[4] = tested on: Candida albicans; experiment: Antifungal activity against Candida albicans cgmcc2.2086 measured after 48 hrs in presence of CaCl by broth microdilution method; assay type: functional
[5] = tested on: Escherichia coli; experiment: Antibacterial activity against Escherichia coli ATCC 25922 measured after 18 to 24 hrs in presence of MgCl2; assay type: functional
[6] = tested on: Candida albicans; experiment: Antifungal activity against Candida albicans cgmcc2.2086 measured after 48 hrs in presence of KCl by broth microdilution method; assay type: functional
[7] = tested on: Staphylococcus aureus; experiment: Antibacterial activity against Staphylococcus aureus ATCC 29213 measured after 18 to 24 hrs in presence of NH4Cl; assay type: functional
In short: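 MIC broth microdilution (MHB, 0.2% BSA peptide diluent, A492, 95% inhibition) run in the presence of physiological salts at final concentrations of 6 μM NH4Cl or 8 μM ZnCl2. Three independent assays, each with three technical replicates.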

[8] = tested on: Staphylococcus aureus; experiment: Antibacterial activity against methicillin-resistant Staphylococcus aureus ATCC 43300 measured after 24 hrs; assay type: functional; in short: as §2
[9] = tested on: Candida albicans; experiment: Antifungal activity against Candida albicans cgmcc2.2086 measured after 48 hrs in presence of MgCl by broth microdilution method; assay type: functional
[10] = Cytotoxicity against mouse RAW264.7 cells assessed as cell viability at 2 to 64 uM measured after 18 to 24 hrs by MTT assay relative to control; assay type: cell-based; conditions: RAW264.7 cells, read-out: Activity
In short: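 MTT assay: RAW264.7 cells seeded at 1.0–2.0×10^4 per well and exposed to peptide (2–64 µM) for 18–24 h at 37 °C in 5% CO2. MTT (0.5 mg/mL) added for 4 h, formazan dissolved in DMSO, read at 570 nm. At least three independent experiments with triplicate wells.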

[11] = Therapeutic index, ratio of MHC10 for hemolytic activity in human RBC to MIC95 against methicillin-resistant Staphylococcus aureus ATCC 43300; assay type: toxicity; conditions: human red blood cells (erythrocytes), read-out: TI; in short: as §1
[12] = tested on: Salmonella typhimurium; experiment: Antibacterial activity against Salmonella typhimurium ATCC 14028 measured after 24 hrs; assay type: functional, Salmonella enterica subsp. enterica serovar Typhimurium
In short: (§3)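 Broth microdilution adapted from NCCLS. Mid-log bacteria were diluted in MHB to a final (0.5–1) × 10^5 CFU mL−1. Peptides were serially diluted in 0.2% BSA and mixed with an equal volume of cells. After 24 h at 37 °C, MIC was read at A492 as the lowest concentration inhibiting 95% of growth. At least three independent experiments, each with three technical replicates.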

[13] = Therapeutic index, ratio of MHC10 for hemolytic activity in human RBC to MIC95 against Candida parapsilosis cgmcc2.3989; assay type: toxicity; conditions: human red blood cells (erythrocytes), read-out: TI; in short: as §1
[14] = tested on: Staphylococcus aureus; experiment: Antibacterial activity against Staphylococcus aureus ATCC 29213 measured after 18 to 24 hrs in presence of NaCl; assay type: functional
[15] = tested on: Escherichia coli; experiment: Antibacterial activity against Escherichia coli K99 measured after 24 hrs; assay type: functional; in short: as §3
[16] = tested on: Staphylococcus epidermidis; experiment: Antibacterial activity against Staphylococcus epidermidis ATCC 12228 measured after 24 hrs; assay type: functional; in short: as §3
[17] = tested on: Escherichia coli; experiment: Bactericidal activity against Escherichia coli ATCC 25922 incubated for 24 hrs followed by replating on agar plate and measured after overnight incubation; assay type: functional; conditions: for MBC: ATCC 25922, 24 h, read-out: MBC>99.9
In short: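 After the 24 h, 37 °C MHB microdilution (0.5–1 × 10^5 CFU mL−1 inoculum, peptides diluted in 0.2% BSA), 50 μL from each well was plated on agar and incubated overnight. MBC was taken as the lowest concentration killing >99.9% of cells. Three or more independent experiments, each with triplicate technical replicates.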

[18] = tested on: Escherichia coli; experiment: Bactericidal activity against Escherichia coli K88 incubated for 24 hrs followed by replating on agar plate and measured after overnight incubation; assay type: functional; conditions: for MBC: K88, 24 h, read-out: MBC>99.9
In short: (§4)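 Mid-log bacteria diluted in MHB to (0.5–1) × 10^5 CFU/mL and mixed 1:1 with peptide serially diluted in 0.2% BSA. After 24 h at 37 °C, 50 μL of each mixture was plated on agar and incubated overnight. MBC taken as the lowest concentration killing >99.9% of cells. At least three independent experiments, each with three technical replicates.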

[19] = tested on: Salmonella typhimurium; experiment: Bactericidal activity against Salmonella typhimurium C7731 incubated for 24 hrs followed by replating on agar plate and measured after overnight incubation; assay type: functional, Salmonella enterica subsp. enterica serovar Typhimurium; conditions: for MBC: Salmonella enterica, C7731, 24 h, read-out: MBC>99.9; in short: as §4
[20] = tested on: Escherichia coli; experiment: Bactericidal activity against Escherichia coli UB1005 incubated for 24 hrs followed by replating on agar plate and measured after overnight incubation; assay type: functional; conditions: for MBC: UB1005, 24 h, read-out: MBC>99.9; in short: as §4
[21] = tested on: Staphylococcus epidermidis; experiment: Bactericidal activity against Staphylococcus epidermidis ATCC 12228 incubated for 24 hrs followed by replating on agar plate and measured after overnight incubation; assay type: functional; in short: as §4
[22] = tested on: Staphylococcus aureus; experiment: Bactericidal activity against Staphylococcus aureus ATCC 29213 incubated for 24 hrs followed by replating on agar plate and measured after overnight incubation; assay type: functional
In short: (§5)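 After the 24 h, 37 °C MHB microdilution MIC assay, 50 μL from each well was plated on agar and incubated overnight. MBC taken as lowest peptide concentration killing >99.9% of cells. At least three independent experiments, each with three technical replicates.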

[23] = tested on: Staphylococcus aureus; experiment: Bactericidal activity against methicillin-resistant Staphylococcus aureus ATCC 43300 incubated for 24 hrs followed by replating on agar plate and measured after overnight incubation; assay type: functional; in short: as §5
[24] = Salmonella enterica, ATCC 14028, 24 h
[25] = Salmonella enterica subsp. enterica serovar Typhimurium

Substance: H-AAKIILNPKFR-NH2
- selectivity ratio [1]: 2
- MIC95 ([2]; cgmcc2.2086, 48 h): > 128 µM
- MIC95 ([3]; ATCC 25923, 24 h): > 128 µM
- MIC95 ([4]; cgmcc2.2086, 48 h): > 128 µM
- MIC95 [5]: > 128 µM
- MIC95 ([6]; cgmcc2.2086, 48 h): > 128 µM
- MIC95 [7]: > 128 µM
- MIC95 ([8]; ATCC 43300, 24 h): > 128 µM
- MIC95 ([9]; cgmcc2.2086, 48 h): > 128 µM
- viability at up to 64 µM [10]: 90 to 100%
- selectivity ratio [11]: 2
- MIC95 [12, 24]: > 128 µM
- selectivity ratio [13]: 2
- MIC95 [14]: > 128 µM
- MIC95 ([15]; K99, 24 h): > 128 µM
- MIC95 ([16]; ATCC 12228, 24 h): > 128 µM

Substance: H-AARIILRDRFR-NH2
- selectivity ratio [1]: 2
- MIC95 ([2]; cgmcc2.2086, 48 h): > 128 µM
- MIC95 ([3]; ATCC 25923, 24 h): > 128 µM
- MIC95 ([4]; cgmcc2.2086, 48 h): > 128 µM
- MIC95 [5]: > 128 µM
- MIC95 ([6]; cgmcc2.2086, 48 h): > 128 µM
- MIC95 [7]: > 128 µM
- MIC95 ([8]; ATCC 43300, 24 h): > 128 µM
- MIC95 ([9]; cgmcc2.2086, 48 h): > 128 µM
- viability at up to 64 µM [10]: 90 to 100%
- selectivity ratio [11]: 2
- MIC95 [12, 24]: > 128 µM
- selectivity ratio [13]: 2
- MIC95 [14]: > 128 µM
- MIC95 ([15]; K99, 24 h): > 128 µM
- MIC95 ([16]; ATCC 12228, 24 h): > 128 µM

Substance: H-AARIILRNRFR-NH2
- MBC [17]: 64 µM
- selectivity ratio [1]: 2
- MIC95 ([2]; cgmcc2.2086, 48 h): > 128 µM
- MIC95 ([3]; ATCC 25923, 24 h): > 128 µM
- MIC95 ([4]; cgmcc2.2086, 48 h): > 128 µM
- MBC [18]: 64 µM
- MIC95 [5]: 128 µM
- MBC [19]: 128 µM
- MIC95 ([6]; cgmcc2.2086, 48 h): > 128 µM
- MIC95 [7]: > 128 µM
- MIC95 ([8]; ATCC 43300, 24 h): > 128 µM
- MBC [20]: 32 µM
- MIC95 ([9]; cgmcc2.2086, 48 h): > 128 µM
- viability at up to 64 µM [10]: 90 to 100%
- selectivity ratio [11]: 2
- MIC95 [12, 24]: 32 µM
- selectivity ratio [13]: 2
- MIC95 [14]: > 128 µM
- MIC95 ([15]; K99, 24 h): 16 µM
- MIC95 ([16]; ATCC 12228, 24 h): > 128 µM

Substance: H-AARIILRPRFR-NH2
- MBC [17]: 32 µM
- selectivity ratio [1]: 2
- MIC95 ([2]; cgmcc2.2086, 48 h): > 128 µM
- MIC95 ([3]; ATCC 25923, 24 h): > 128 µM
- MIC95 ([4]; cgmcc2.2086, 48 h): > 128 µM
- MBC [18]: 32 µM
- MIC95 [5]: 64 µM
- MBC [19]: 32 µM
- MIC95 ([6]; cgmcc2.2086, 48 h): > 128 µM
- MIC95 [7]: > 128 µM
- MIC95 ([8]; ATCC 43300, 24 h): > 128 µM
- MBC [20]: 16 µM
- MIC95 ([9]; cgmcc2.2086, 48 h): > 128 µM
- viability at up to 64 µM [10]: 90 to 100%
- selectivity ratio [11]: 2
- MIC95 [12, 24]: 16 µM
- selectivity ratio [13]: 2
- MIC95 [14]: > 128 µM
- MIC95 ([15]; K99, 24 h): 16 µM
- MIC95 ([16]; ATCC 12228, 24 h): > 128 µM

Substance: POLYMYXIN B
- MBC>99.9 [17]: 4 µM
- MBC>99.9 [21]: 64 µM
- MIC95 [2]: 32 µM
- MIC95 [3]: 64 µM
- MIC95 [4]: > 128 µM
- MBC>99.9 [18]: 1 µM
- MIC95 [5]: 1 µM
- MBC>99.9 [19, 25]: 4 µM
- MIC95 [6]: 32 µM
- MBC>99.9 [22]: 64 µM
- MIC95 [7]: 32 µM
- MIC95 [8]: 64 µM
- MBC>99.9 [23]: 128 µM
- MBC>99.9 [20]: 2 µM
- MIC95 [9]: 32 µM
- MIC95 [12, 25]: 2 µM
- MIC95 [14]: 64 µM
- MIC95 [15]: 1 µM
- MIC95 [16]: 32 µM
